According to ChEMBL document CHEMBL1157779, “Merging the structural motifs of functionalized amino acids and alpha-aminoamides: compounds with significant anticonvulsant activities” (J Med Chem, 2010):
Calls of active or inactive are those of the source.

Experiments:
[1] = tested on: Mus musculus; experiment: Anticonvulsant activity in ip dosed albino mouse assessed as inhibition of maximal electroshock-induced seizures after 4 hrs; type: functional
How it was run: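 Male albino Carworth Farms No. 1 mice given compound ip; maximal electroshock applied and protection scored as blockade of hind limb extension; identification screening, then ED50 (mg/kg) from quantitative testing for active compounds.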

[2] = Toxicity in ip dosed albino mouse after 4 hrs by rotarod test; type: organism-based; conditions: in vivo
How it was run: (§1)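 Male albino Carworth Farms No. 1 mice dosed ip; neurological impairment by rotorod test at set times; TD50 (mg/kg) determined for compounds active in MES.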

[3] = tested on: Rattus norvegicus; experiment: Anticonvulsant activity in po dosed Sprague-Dawley albino rat assessed as inhibition of maximal electroshock-induced seizures; type: functional
How it was run: (§2)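 Male albino Sprague-Dawley rats dosed orally; maximal electroshock seizures, protection scored as blockade of hind limb extension, tested at set times after dosing; ED50 in mg/kg from quantitative evaluation for active compounds.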

[4] = tested on: Rattus norvegicus; experiment: Behavioral toxicity in po dosed Sprague-Dawley albino rat; type: organism-based; conditions: in vivo
[5] = tested on: Mus musculus; experiment: Anticonvulsant activity in albino mouse assessed as protection against subcutaneous metrazole-induced seizures up to 300 mg/kg, ip after 0.5 hrs; type: functional, organism-based; parameters: dose 300 mg/kg
How it was run: (§3)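 Male albino Carworth Farms No. 1 mice dosed ip under NIH Anticonvulsant Screening Program; subcutaneous Metrazol seizure challenge at 0.5 and 4 h after doses up to 300 mg/kg.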

[6] = tested on: Mus musculus; experiment: Anticonvulsant activity in albino mouse assessed as protection against subcutaneous metrazole-induced seizures up to 300 mg/kg, ip after 4 hrs; type: functional, organism-based; parameters: dose 300 mg/kg; how it was run: as §3
[7] = tested on: Mus musculus; experiment: Anticonvulsant activity in ip dosed albino mouse assessed as inhibition of maximal electroshock-induced seizures after 0.5 hrs; type: functional
[8] = Behavioral toxicity in po dosed Sprague-Dawley albino rat after 4 hrs; type: organism-based; conditions: Sprague-Dawley, in vivo
How it was run: (§4)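 Oral dosing in male albino Sprague-Dawley rats with behavioral toxicity observation at set times after dosing, doses up to 500 mg/kg.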

[9] = tested on: Rattus norvegicus; experiment: Anticonvulsant activity in po dosed Sprague-Dawley albino rat assessed as inhibition of maximal electroshock-induced seizures after 0.25 to 4 hrs; type: functional; how it was run: as §2
[10] = Behavioral toxicity in po dosed Sprague-Dawley albino rat after 0.25 to 4 hrs; type: organism-based; conditions: in vivo; how it was run: as §4
[11] = tested on: Mus musculus; experiment: Anticonvulsant activity in ip dosed albino mouse assessed as inhibition of maximal electroshock-induced seizures; type: functional; conditions: read-out: ED50
How it was run: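 Male albino Carworth Farms No. 1 mice dosed intraperitoneally; screened via the NIH Anticonvulsant Screening Program. Protection scored as blocking of hind limb extension after maximal electroshock. Median effective dose (ED50, mg/kg) obtained in quantitative evaluations of active compounds. Rotorod test gave TD50 for neurological impairment, and PI = TD50/ED50.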

[12] = Toxicity in ip dosed albino mouse by rotarod test; type: organism-based; conditions: in vivo; how it was run: as §1
[13] = species: Mus musculus; experiment: Protective index, ratio of TD50 for albino mouse to anticonvulsant ED50 for albino mouse; type: functional
[14] = tested on: Mus musculus; experiment: Anticonvulsant activity in ip dosed albino mouse assessed as inhibition of maximal electroshock-induced seizures after […]; type: functional
[15] = tested on: Mus musculus; experiment: Anticonvulsant activity in ip dosed albino mouse assessed as protection against 6 Hz electric shock-induced seizures after […]; type: functional
[16] = (§5) Toxicity in ip dosed albino mouse after 0.5 hrs by rotarod test; type: organism-based; conditions: albino, in vivo
[17] = tested on: Rattus norvegicus; experiment: Anticonvulsant activity in po dosed Sprague-Dawley albino rat assessed as inhibition of maximal electroshock-induced seizures after 1 hr; type: functional; how it was run: as §2
[18] = species: Rattus norvegicus; experiment: Protective index, ratio of TD50 for Sprague-Dawley albino rat to anticonvulsant ED50 for Sprague-Dawley albino rat; type: functional
How it was run: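 Rat, oral: behavioral-toxicity TD50 divided by MES ED50, both in mg/kg.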

[19] = tested on: Mus musculus; experiment: as §5; type: organism-based; conditions: in vivo, 0.5 h
[20] = tested on: Rattus norvegicus; experiment: Anticonvulsant activity in po dosed Sprague-Dawley albino rat assessed as inhibition of maximal electroshock-induced seizures after 4 hrs; type: functional; how it was run: as §2
[21] = Behavioral toxicity in po dosed Sprague-Dawley albino rat after […]; type: organism-based; conditions: in vivo
[22] = (§6) Behavioral toxicity in po dosed Sprague-Dawley albino rat after 1 hr; type: organism-based; conditions: Sprague-Dawley, in vivo; how it was run: as §4
[23] = tested on: Mus musculus; experiment: Anticonvulsant activity in ip dosed albino mouse assessed as inhibition of maximal electroshock-induced seizures after 2 hrs; type: functional
[24] = tested on: Rattus norvegicus; experiment: as §6; type: organism-based; conditions: in vivo, 1 h; how it was run: as §4
[25] = tested on: Rattus norvegicus; experiment: Anticonvulsant activity in po dosed Sprague-Dawley albino rat assessed as inhibition of maximal electroshock-induced seizures after 0.5 hrs; type: functional
[26] = tested on: Rattus norvegicus; experiment: Behavioral toxicity in po dosed Sprague-Dawley albino rat after 0.5 hrs; type: organism-based; conditions: in vivo; how it was run: as §4
[27] = tested on: Rattus norvegicus; experiment: Antiallodynic activity in Sprague-Dawley albino rat sciatic nerve ligation model of neuropathic pain assessed as fold attenuation of mechanical allodynia at 12 mg/kg, ip after 1 hr relative to control; type: functional; conditions: route intraperitoneal
How it was run: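 Male albino Sprague-Dawley rats; sciatic nerve ligated on right side, sham exposure on left; after 7 d recovery, animals on wire mesh platform, 30–60 min acclimation. Baseline 50% paw withdrawal threshold by calibrated von Frey fibres held 6 s, stepping down after a positive response; threshold re-measured after 12 mg/kg ip at time-to-peak effect in MES test.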

[28] = tested on: Mus musculus; experiment: Antiinflammatory activity in albino mouse assessed as reduction in formalin-induced acute inflammation at 15 mg/kg, ip relative to control; type: functional; parameters: scale not given: the % may be the effect or the level left; conditions: route intraperitoneal
How it was run: (§7)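 Male albino mice, 16 per trial (8 given vehicle ip, 8 given 15 mg/kg ip); 0.5% formalin injected into hind paw; paw-licking time recorded in 2 min intervals for 45 min; acute and late (inflammatory) phases expressed as percent of control.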

[29] = tested on: Mus musculus; experiment: Antiinflammatory activity in albino mouse assessed as reduction in formalin-induced late inflammation at 15 mg/kg, ip relative to control; type: functional; parameters: scale not given: the % may be the effect or the level left; conditions: route intraperitoneal; how it was run: as §7

CC(=O)N[C@@H](C(=O)NCc1ccc(OCc2cccc(F)c2)cc1)C(C)C
ED50 [1]: > 300 mg/kg | TD50 at 4 h [2]: > 300 mg/kg | ED50 [3]: > 30 mg/kg | TD50 [4]: > 30 mg/kg | Activity [5]: inactive | Activity [6]: inactive

CC(=O)NC(C(=O)NCc1ccc(OCc2cccc(F)c2)cc1)c1ccccn1 (racemic)
ED50 [7]: 28 mg/kg | TD50 at 4 h [8]: > 30 mg/kg | Activity [5]: inactive | Activity [6]: inactive

CC(=O)N[C@@H](C)C(=O)NCc1ccc(OCc2cccc(F)c2)cc1
ED50 [1]: > 300 mg/kg | ED50 [7]: 100 mg/kg | ED50 [9]: > 30 mg/kg | TD50 [10]: > 30 mg/kg | Activity [5]: inactive | Activity [6]: inactive

C[C@@H](NCc1ccc(OCc2cccc(F)c2)cc1)C(N)=O
ED50 [11]: 7.2 mg/kg | TD50 [12]: 580 mg/kg | Ratio TD50/ED50 [13]: 88 | Activity [5]: inactive | Activity [6]: inactive

O=C1NC(=O)C(c2ccccc2)(c2ccccc2)N1
Activity [5]: inactive | Activity [6]: inactive

CCCC(CCC)C(=O)[O-].[Na+] [VALPROATE SODIUM]
ED50 [14]: 270 mg/kg | Activity [5]: inactive | Activity [6]: inactive

COC[C@@H](NC(C)=O)C(=O)NCc1ccc(-c2cccc(F)c2)cc1
ED50 [7]: 10 mg/kg | ED50 [15]: < 30 mg/kg | TD50 at 0.5 h [16]: 100 mg/kg | ED50 [17]: 2.4 mg/kg | TD50 [4]: > 500 mg/kg | Ratio TD50/ED50 [18]: >250

COC[C@H](NC(C)=O)C(=O)NCc1ccc(OCc2cccc(F)c2)cc1
Activity [5]: inactive | Activity [6]: inactive

CC(=O)N[C@@H](C(=O)NCc1ccc(OCc2cccc(F)c2)cc1)C(C)(C)C
ED50 [1]: > 300 mg/kg | TD50 [19]: > 300 mg/kg | TD50 at 4 h [2]: 300 mg/kg | Activity [5]: inactive | Activity [6]: inactive

COC[C@@H](NC(C)=O)C(=O)NCc1ccc(/C=C/c2cccc(F)c2)cc1
ED50 [7]: 30 mg/kg | ED50 [15]: < 30 mg/kg | TD50 at 0.5 h [16]: 100 mg/kg | ED50 [17]: 30 mg/kg | ED50 [20]: 30 mg/kg | TD50 at […] [21]: > 30 mg/kg

COC[C@@H](NC(C)=O)C(=O)NCc1ccc(OCc2ccccc2F)cc1
ED50 [14]: 6.7 mg/kg

CCC1(c2ccccc2)C(=O)NC(=O)NC1=O
Activity [5]: inactive | Activity [6]: inactive

COC[C@@H](NC(C)=O)C(=O)NCc1ccc(OCc2ccccc2)cc1
ED50 [14]: 5.8 mg/kg | Ratio TD50/ED50 [13]: 3.8 | TD50 at 1 h [22]: > 250 mg/kg | Ratio TD50/ED50 [18]: >45

CC(=O)NCC(=O)NCc1ccc(OCc2cccc(F)c2)cc1
ED50 [1]: 100 mg/kg | ED50 [23]: 30 mg/kg | TD50 at 4 h [2]: > 300 mg/kg | ED50 [17]: 31 mg/kg | ED50 [3]: 18 mg/kg | TD50 [24]: > 500 mg/kg | Ratio TD50/ED50 [18]: >16 | Activity [5]: inactive | Activity [6]: inactive

COC[C@@H](NC(C)=O)C(=O)NCc1ccc(OCc2cccc(F)c2)cc1
ED50 [14]: 13 mg/kg | ED50 [15]: 10 mg/kg | Ratio TD50/ED50 [13]: 2 | ED50 [25]: 14 mg/kg | TD50 [26]: > 500 mg/kg | Ratio TD50/ED50 [18]: >36 | Activity [5]: inactive | Activity [6]: inactive | fold change (FC) [27]: 11.2 | Activity [28]: 35% | Activity [29]: 44%
